Assay outcomes (PubChem)
The list is not random: actives were taken first. Their share in the collection is about 2.4%.
HTR2A ag: mouse Htr2a agonists via beta-arrestin recruitment, primary screen, cell-based, luminescence | CHO-K1 mHTR2A beta-arrestin complementation; percent of 30 µM serotonin response | activation, % at 7.6 µM | 0.66% of 360,000 active | AID 624169, 2012;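 active = activation above a run cutoff, the mean activation of all tested compounds plus 3 SD, cut at about 14% in these data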
Target sequence (P35363 whole entry, looked up): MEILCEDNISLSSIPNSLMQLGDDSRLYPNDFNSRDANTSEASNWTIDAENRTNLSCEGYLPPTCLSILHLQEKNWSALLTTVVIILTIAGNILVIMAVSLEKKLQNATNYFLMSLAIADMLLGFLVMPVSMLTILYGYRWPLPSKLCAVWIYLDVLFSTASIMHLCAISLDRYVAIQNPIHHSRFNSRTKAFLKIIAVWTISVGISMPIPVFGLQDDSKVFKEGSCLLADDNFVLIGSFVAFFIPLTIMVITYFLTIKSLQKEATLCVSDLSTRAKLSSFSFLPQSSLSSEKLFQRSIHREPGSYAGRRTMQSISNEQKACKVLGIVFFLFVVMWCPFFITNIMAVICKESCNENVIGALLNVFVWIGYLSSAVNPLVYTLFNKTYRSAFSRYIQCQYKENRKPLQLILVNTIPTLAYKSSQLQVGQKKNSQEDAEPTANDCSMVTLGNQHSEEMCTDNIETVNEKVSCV
SR-BI HDL uptake: inhibitors of SR-BI mediated HDL lipid uptake, primary screen, ldlA[mSR-BI] cells, fluorescence, single point. 0.96% of 320,000 active. Scavenger receptor class B member 1 (Mus musculus), Q61009. inhibition, % at 12.5 µM. ldlA[mSR-BI] CHO cells, DiI-HDL uptake fluorescence, 3 h;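 active = mean replicate inhibition of at least 70% and a set share of replicates each scoring 70 or more; inconclusive = meets just one of the two criteria; inactive = fails both criteria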
MIN6 prolif: inducers of MIN6 beta-cell proliferation, primary screen, ATP luminescence, uHTS. MIN6 cells proliferation, ATPlite luminescence, 48 h; cells starved in 0.2% serum; 100% = growth in 10% serum. proliferation, % at 10 µM. 0.29% of 330,000 active. AID 2380, 2010;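 active = compounds whose signal lies at least 3.5 SD above the mean of all wells on their plate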
Calb FLC: C. albicans growth inhibition with fluconazole, primary screen, CaCi-2 strain, Alamar Blue fluorescence. growth inhibition, % (concentration not given with the values). 0.57% of 300,000 active. C. albicans CaCi-2 + fluconazole, 48 h;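 active = growth inhibition above about 58% in most replicates, limit read from the data, passing the limit was not always enough; inconclusive = exactly half the replicates above a set limit; inactive = most replicates below a set limit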;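 also: all wells also contain fluconazole at 8 µg/ml as a sub-toxic cotreatment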
SR-BI DiI-HDL act: activators of SR-BI mediated DiI-HDL uptake, primary screen, ldlA[mSR-BI] CHO cells, DiI fluorescence | 0.096% of 320,000 active | AID 504775, 2011 | activation, % at 12.5 µM | 3 h; 100 = double the neutral-control signal;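 active = mean replicate activation of at least 60% and every replicate at or above 60%; inconclusive = mean or all-replicate condition met, but not both; inactive = mean below 60% and not all replicates reaching 60%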
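System: LDL receptor-deficient CHO ldlA cells overexpressing murine SR-BI | Timing: 3 h uptake period with compound, 37 °C | Medium: HEPES-buffered (25 mM, pH 7.4) F12 plus 0.5% BSA | Dosing: Single-point compound dose | Signal: Bottom-read fluorescence, 550/595 nm | Read-out: Retained DiI signal reflecting DiI-HDL uptake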
Ins promoter up: insulin promoter activators in MIN6 cells, imaging, high-content screening, mouse beta cells | MIN6 insulin promoter-GFP reporter; stronger effect = higher value | z-score at 5 µM | 0.3% of 190,000 active | AID 1625, 2009;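 active = z-score above 3 at 5 µM with at least 500 cells counted in the well; inconclusive = wells under 500 cells, flagged as cytotoxic or low count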
Numbers stand for hits; 0 = inactive; ? = inconclusive; - = no result given.

SMILES	HTR2A ag	SR-BI HDL uptake	MIN6 prolif	Calb FLC	SR-BI DiI-HDL act	Ins promoter up
CCNc1nc(NC(C)C)nc(NC(C)(C)C)n1	0	0	0	83	0	0
COc1ccc(S(=O)(=O)N2CCN(CC(=O)Nc3sccc3C(N)=O)CC2)cc1OC	0	0	0	-	0	-
O=C(NC(=S)NNC(=O)c1cnccn1)c1ccc(Cl)cc1	0	0	0	94.4	0	-
COC(=O)c1c(NC(=S)Nc2ccccc2Cl)sc(C)c1C	0	75	0	0	0	0
Cc1[nH]c2ccccc2c1/C=N/Nc1ccccc1[N+](=O)[O-]	0	128.9	0	0	0	0
Nc1c(-c2ccc(Cl)cc2)cnn1-c1cccc(C(F)(F)F)c1	0	76.8	0	0	0	0
CC(C)C[C@H]1CN(CCCC[C@H]2CNC(=O)C(=O)N2CC2CCCCC2)C(=O)C(=O)N1Cc1ccccc1	0	-	-	-	-	-
CCc1sc(C(=O)Nc2ccc(N3CCOCC3)cc2)cc1C	0	74.7	0	-	0	-
O=C(NCc1ccccc1Cl)c1csc([C@@H]2C[C@H](O)[C@@H](CO)O2)n1	0	-	-	-	-	-
O=[N+]([O-])c1cc(O)c2ncccc2c1	-	-	0	105	-	0
CC1(C)Cc2c(cnn2-c2ccc(F)cc2)C(NC(=O)CCN2CCCCC2=O)C1 (stereo not given)	0	0	0	0	0	-
N#C/C(=C\c1ccc(N2CCOCC2)o1)c1nc2ccccc2[nH]1	0	0	0	0	0	-
C=CCOc1ccccc1/C=N/NC(=O)c1ccc(Cl)cc1Cl	0	0	0	?	0	0
Cc1ccc(S(=O)(=O)N(CC(=O)c2ccccc2)C(=O)N2CCN(C)CC2)cc1	0	0	0	0	0	-
COc1cc(/C=N/NC(=O)c2ccncc2)ccc1OC(=O)c1cc(OC)c(OC)c(OC)c1	0	77.0	0	0	0	-
COc1ccc(NC(=O)NNC(=O)C(C)Oc2ccc3ccccc3c2)cc1 (stereo not given)	0	0	0	0	0	-
COc1ccc([N+](=O)[O-])cc1NC(=O)Nc1cccc(Cl)c1	0	83	0	0	0	0
CC1CCN(S(=O)(=O)N2CCC(C(=O)NC(C)c3ccccc3)CC2)CC1 (stereo not given)	0	-	-	-	-	-
Cc1cccc(N2CCN(C(=O)c3cn(C)c(=O)c4c3c3ccccc3n4C)CC2)c1C	0	0	0	57	0	0
Oc1ccc(O)c2c1C1c3ccccc3C2c2ccccc21	-	-	0	78	-	-
COc1ccccc1C(=O)NNC(=S)NC(=O)c1cc(OC)c(OC)c(OC)c1	0	0	0	105.2	0	0
CCOc1ccc(/C=N/NC(=O)c2nnn(-c3nonc3N)c2-c2ccc(OCC)cc2)cc1	0	0	0	0	0	0
C#CCOCCOCCOCCNc1nc(N2CCN(C(=O)CCCCCCCCCCNC(=O)[C@H](CCCCN)n3cc(CCO)nn3)CC2)nc(N2CCN(C(=O)CCCCCCCCCCNC(=O)[C@H](CCCN=C(N)N)n3cc(C[C@@H](C)CC)nn3)CC2)n1	0	0	0	-	0	-
C=C[C@@]1(C)CC(=O)[C@]2(O)[C@@]3(C)[C@@H](O)CCC(C)(C)[C@@H]3[C@H](OC(C)=O)[C@H](O)[C@@]2(C)O1	0	0	0	0	0	-
CCOc1ccccc1-c1nc(-c2ccc(NC(=O)Cc3ccc(OC)cc3)cc2)no1	0	98.9	0	0	0	-
SMILES	HTR2A ag	SR-BI HDL uptake	MIN6 prolif	Calb FLC	SR-BI DiI-HDL act	Ins promoter up
CCC(C)c1ccc(O)c(NC(=S)NC(=O)c2cccnc2)c1 (stereo not given)	0	0	0	81.8	0	-
Cc1ccc(S(=O)(=O)N2CCC(C(=O)NNC(=O)c3ccccc3O)CC2)cc1C	0	72	0	0	0	-
CCc1nc2ccc(C(=O)NCCCN3CCCC3=O)cn2c1N(C)Cc1ccc(OC)cc1	0	-	-	-	-	-
CCCCn1c(-c2cccs2)nc2nc3ccccc3nc21	0	0	0	0	0	0
COc1cccc(NC(=O)c2ccc3c(c2)N(C)CCS3)c1	0	91	0	0	0	-
COc1ccc(NC(=O)C2CC2(Cl)Cl)cc1S(=O)(=O)N1CCCCC1 (stereo not given)	0	-	-	-	-	-
CNC(=O)c1ccc2c(c1)nnn2C	0	0	0	106	0	0
COc1ccc(C(=O)N/N=C/c2c[nH]c3ccccc23)cc1	0	0	0	0	0	-
CCOC(=O)/C(=N\Nc1ccc(OC)cc1)c1csc(Nc2ccccc2)n1	0	99	0	0	0	-
CCC1(C)Cc2ccccc2C(=S)N1 (stereo not given)	0	0	0	0	0	0
CCc1ccc(CNC(=O)CCC(=O)N2Cc3cccc(OC)c3Oc3ncccc32)cc1	0	0	0	85	0	-
COc1ccc(CN2C(=NC(=O)C3CC3)SC3CS(=O)(=O)CC32)cc1OC (stereo not given)	0	0	0	0	0	-
CCc1cc(C(=O)N2CCCC(C(=O)c3cccc4ccccc34)C2)n(C)n1 (stereo not given)	0	0	0	0	0	0
CCOC(=O)c1cc2c(=O)n3ccccc3nc2n(CCOC)c1=NC(=O)c1ccncc1	0	0	0	114	0	0
CC(C)C[C@H](NC(=O)C1(c2ccccc2)CCN(C(=O)[C@H]2CSCN2C(=O)OC(C)(C)C)CC1)C(=O)O	0	0	0	?	0	0
CO[C@H]1CN(C)C(=O)c2ccc(NS(=O)(=O)c3ccccc3F)cc2OC[C@H](C)NC[C@@H]1C	0	-	-	-	-	-
O=C(COC(=O)/C=C/c1ccc(Cl)cc1Cl)NCC1CCCO1 (stereo not given)	0	0	0	-	0	-
Cc1ccc(C(C)C)c(OCc2ccc(C(=O)N/N=C/c3cccc(O)c3O)cc2)c1	0	136	-	87	0	?
COc1ccc(COC(=O)C2=C(C)NC(=O)NC2c2ccc(O)c(OC)c2)cc1 (stereo not given)	0	0	0	0	0	0
CCOC(=O)C1CCN(CCC(=O)Nc2ccc(F)cc2)CC1	0	0	0	106.9	0	0
COc1ccc(NC(=O)C2(C)CCN2CCOc2ccccc2)cc1OC (stereo not given)	0	-	-	-	-	-
COc1ccc(S(=O)(=O)N2CCCCCC2)cc1NC(=O)c1ccccc1	0	0	0	0	-	-
Brc1cccc(-c2nc3ccc(Br)cn3c2Cc2ccccc2)c1	0	-	-	-	-	-
O=C(Nc1ccc(NS(=O)(=O)c2ccccc2)cc1)c1ccccc1Cl	0	0	0	-	0	-
C(=C\c1ccccc1)/C=N/Nc1nc(N2CCCCC2)nc(N2CCCCC2)n1	0	0	0	93	0	0
SMILES	HTR2A ag	SR-BI HDL uptake	MIN6 prolif	Calb FLC	SR-BI DiI-HDL act	Ins promoter up
CC1(C)C(=O)Nc2ccccc2N1C(=O)COc1ccc(C#N)cc1	0	0	0	-	0	-
Cn1cccc1-c1nc2ccc(NC(=O)c3ccc([N+](=O)[O-])cc3)cc2[nH]1	0	87	0	0	0	0
COc1cc(CN2CCc3ccc(NC(=O)CCc4ccccc4OC)cc3C2)ccc1O	0	70.5	0	0	0	-
Cc1ccc(NC(=O)c2ccc(OCc3c(C)noc3C)cc2)c(C)c1	0	0	0	-	-	-
COc1cc(/C=C(/C#N)c2ccc(F)cc2)ccc1Oc1ccc([N+](=O)[O-])cn1	0	85	0	0	0	0
O=C(NN=Cc1c(O)ccc2ccccc12)c1ccc2c(c1)OCO2	0	123.9	0	-	0	-
CCOc1ccc(NC(=O)c2cc3c(C)nc4ccccc4c3o2)cc1	0	99	0	0	0	0
